Most compounds without a hit are left out; they make up all but 1.9% or so of the library.
Runt-CBFb FRET: inhibitors of human RUNX1 Runt domain binding to CBFb; Cerulean-Runt/Venus-CBFb FRET ratio 530/480, 1 h; 220,000 compounds, 0.46% hits; inhibition, % at 20 µM; AID 1496;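 active = inhibition over about 50% at 20 µM in the single-dose screen, limit read from the data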;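 note: 0% = DMSO wells and 100% = excess unlabeled CBFb competitor control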
Target sequence (Q01196 whole entry, looked up, the tested form may be a part): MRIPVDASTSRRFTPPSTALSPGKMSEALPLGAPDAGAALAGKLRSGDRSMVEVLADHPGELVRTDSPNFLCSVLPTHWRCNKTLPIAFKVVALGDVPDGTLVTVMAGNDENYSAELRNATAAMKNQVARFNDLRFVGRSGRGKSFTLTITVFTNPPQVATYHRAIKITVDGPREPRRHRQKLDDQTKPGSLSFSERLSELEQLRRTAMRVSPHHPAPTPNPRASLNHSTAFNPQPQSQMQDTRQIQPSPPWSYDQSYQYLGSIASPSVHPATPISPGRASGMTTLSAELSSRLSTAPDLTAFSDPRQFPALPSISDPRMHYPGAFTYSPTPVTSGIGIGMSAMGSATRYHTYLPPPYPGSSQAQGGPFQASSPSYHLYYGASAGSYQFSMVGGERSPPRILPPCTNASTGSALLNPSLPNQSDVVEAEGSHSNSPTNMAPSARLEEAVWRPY
Target sequence (Q13951 whole entry, looked up, the tested form may be a part): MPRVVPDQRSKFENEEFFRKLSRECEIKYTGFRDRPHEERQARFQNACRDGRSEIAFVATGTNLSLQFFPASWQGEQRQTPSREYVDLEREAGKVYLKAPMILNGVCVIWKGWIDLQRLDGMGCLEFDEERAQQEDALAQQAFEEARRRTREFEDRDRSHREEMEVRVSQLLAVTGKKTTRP
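Measured by: fluorescence energy transfer, 422 nm excitation, 530/480 nm emission; test system: Cerulean-tagged RUNX1 Runt domain (FRET donor) fusion protein; buffer or medium: Tris pH 7.5 buffer with BSA; compound: one dose, 20 µM compound, 1% DMSO; times: two 1 h room-temperature incubations shielded from light; benchmarks: unlabeled CBFb 5 µM, positive control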
Runt-SMMHC FRET: Runt domain-CBFb-SMMHC interaction inhibition; Q01196+Q13951; AID 1434; inhibition, % at 20 µM; 220,000 compounds, 0.74% hits; Cerulean-Runt/Venus-CBFb-SMMHC FRET ratio 530/480, 1 h;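 active = mean inhibition across duplicate retests at 20 µM reaching about 50%, limit read from the data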;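 note: 0% = DMSO wells and 100% = wells with excess untagged CBFb-SMMHC; inhibitors lower the FRET ratio by blocking Runt binding to CBFb-SMMHC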
Hck-Nef inh: human Hck-Nef kinase inhibition; P08631; Recombinant Hck-YEEI plus Nef, Z-Lyte FRET kinase assay; inhibition, % at 20 µM; 220,000 compounds, 0.68% hits;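 active = Hck-Nef kinase inhibition above about 50%, limit read from the data; inactive = inhibition below that limit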;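 note: 0% = DMSO with Hck plus Nef and 100% = Hck alone without Nef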
RanGTP-Impb inh: inhibitors of RanGTP-importin-beta interaction, primary screen, biochemical, FRET, CFP-Ran, YFP-importin-beta, homogeneous. inhibition, % (concentration not given with the values). 300,000 compounds, 1.1% hits. AID 2216. cell-free CFP-Ran/YFP-importin-beta FRET ratio;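 active = more than half of the replicate wells show a fall in the fluorescence ratio signal beyond about 16%, limit read from the data, passing the limit was not always enough; inconclusive = exactly half of the replicate wells pass the set limit; inactive = fewer than half of replicates pass the limit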;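 note: 0% = DMSO wells and 100% = Ran loaded with GDP instead of GTP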
* marks the source's active call; other numbers are inactive results; ? = inconclusive; · = no result given.

SMILES	Runt-CBFb FRET	Runt-SMMHC FRET	Hck-Nef inh	RanGTP-Impb inh
CCCCNC(=O)CSc1nc(Cc2ccccc2)nc2ccccc12	·	·	·	-3
Cc1ccc(CNC(=O)c2cc3ccccc3oc2=O)cc1	·	·	·	-2
O=C(CNC(=O)c1ccccc1F)N/N=C\C=C\c1ccccc1	·	·	·	7
c1ccc2c(Nc3nncs3)c3ccccc3nc2c1	9	17	26	59*
Oc1ccc(Br)cc1-c1ccn[nH]1	0	0	7	0
COc1ccc(S(=O)(=O)NCC2CCCN(C(=O)CCSC)C2)cc1 (stereo unspecified)	·	·	·	4
CCC(C)c1ccc(NC(=O)NCCN2CCCCC2)cc1 (stereo unspecified)	·	·	·	14
COc1ccc(NC2CCCN(C(=O)c3ccc4nc(C)c(C)nc4c3)C2)cc1OC (stereo unspecified)	·	·	·	0
CCOc1ccc(C(Nc2cccnc2)c2cc(Cl)c3cccnc3c2O)cc1 (stereo unspecified)	33	21	51*	·
Cc1ccccc1N(CC(=O)NC1CCCC1)C(=O)c1csnn1	2	-1	23	1
Cn1c2ccccc2c(=O)c2cc(C#Cc3ccc(N)cc3)ccc21	·	·	·	50*
Cc1cccn2c(=O)c3cc(C(=O)NCCCn4ccnc4)n(C)c3nc12	2	11	19	4
Cc1cc(C)c2c(=O)n(CC(=O)NC3CCCC3)sc2n1	2	53*	-141	-2
CC(=O)Cc1nsc(NC(=O)c2ccc(-c3cc(C(F)(F)F)ccc3Cl)o2)n1	-3	3	-2	1
CCOc1ccc(C(=O)C2CCN(C(=O)c3ccccc3C(=O)O)CC2)cc1	-1	0	1	4
Cc1ccc2nc(SCC(=O)NCc3ccco3)nc(=O)n2c1	·	·	·	-2
NC(=O)c1c(NC(=O)C2COc3ccccc3O2)sc2c1CCN(Cc1ccccc1)C2 (stereo unspecified)	110*	137*	25	-3
COCCC(=O)N1CCC(Oc2ccc(C(=O)NCCSC)cc2)CC1	·	·	·	3
N/C(Cc1nc2ccccc2s1)=N\O	4	5	-13	85*
Cc1ccc(Cn2c(=N)c(C(=O)NC3CCCCC3)cc3c(=O)n4ccccc4nc32)cc1	·	·	·	161*
NC(=S)c1cc2ccc(O)cc2oc1=O	9	82*	19	147*
N=c1c(C(=O)NC2CCCC2)cc2c(=O)n3ccccc3nc2n1CCN1CCOCC1	99*	77*	34	99*
CCc1nc(SCC(=O)c2ccc3c(c2)OCCO3)c2ccccc2n1	29	56*	2	12
O=C(Nc1ccccc1)c1ccc2nc(-c3ccco3)c(-c3ccco3)nc2c1	1	-31	10	36*
O=c1[nH]c2ccccc2n1Cc1ccccc1	-1	-2	2	0
SMILES	Runt-CBFb FRET	Runt-SMMHC FRET	Hck-Nef inh	RanGTP-Impb inh
Cc1nn(-c2nnc(NC3CCCCC3)nn2)c(C)c1Br	1	1	2	-1
CNC(=O)c1c(NC(=O)c2ccco2)sc2c1CCCC2	·	·	·	2
C=CCSc1nc(N2CCOCC2)c2c(c1C#N)CC(C)(C)N(C)C2	16	12	19	?
COC(=O)c1ccc(COc2ccc(/C=N/NC(N)=S)cc2)o1	2	-4	-5	4
Cc1ccc2nc(N3CCN(C)CC3)c(C#N)cc2c1	4	12	5	6
Cc1cccn2c(=O)c3cc(C(=O)NCCN4CCOCC4)c(=N)n(CCc4ccccc4)c3nc12	11	41	61*	185*
CC(=Nc1ccccc1)c1sc2ccccc2c1O	14	-7	-2	48*
O=C(Cc1nc2ccccc2[nH]1)N/N=C/c1ccccc1	2	0	0	·
COC(=O)c1nc2nc(-c3cccs3)cc(C(F)(F)F)n2n1	8	30	13	3
COC(=O)c1c(C)n(-c2ccccc2)c2ccc(O)cc12	0	18	9	-3
O=C(NCc1ccccc1)c1ccc2nc(-c3ccco3)c(-c3ccco3)nc2c1	-1	-46	2	25*
COc1ccccc1CN(C)C(=O)CN1C(=O)c2ccccc2C1=O	·	·	·	7
CC(C)(C)OC(=O)CN1C(=O)S/C(=C\c2ccc(-c3cccc(C(=O)O)c3)o2)C1=O	·	·	·	35*
CC(C)C(NC(=O)COc1ccc2ccccc2c1)C(=O)N/N=C/C=C/c1ccccc1 (stereo unspecified)	-10	6	0	-1
CCOc1ccc(OCC(=O)Nc2ccc(S(=O)(=O)Nc3cc(C)nc(C)n3)cc2)cc1	2	-4	7	2
Cc1ccc(Nc2[nH]c(=O)c3ccccc3c2C(=O)c2ccccc2)cc1	·	·	·	27*
CCOC(=O)c1cc2c(=O)n3ccccc3nc2n(Cc2ccccc2Cl)c1=N	39	39	·	·
CCN1CCN(c2cc(-c3ccccc3)nc3cc(-c4cccc(F)c4)nn23)CC1	2	33	8	17*
COc1ccc(C(=O)NC(=S)Nc2ccc(CN3CCOCC3)cc2)cc1OC	2	2	18	?
Cc1cc(=O)[nH]c(-c2cccnc2)n1	-1	-5	21	22*
COC(=O)N1CCc2c(sc(NC(=O)C3COc4ccccc4O3)c2C(N)=O)C1 (stereo unspecified)	·	·	·	-1
Cc1cc(C(F)(F)F)c(C#N)c(SCC(=O)Nc2nc3ccccc3s2)n1	-5	6	-3	-24
CCc1ccc(C(=O)/C=C2\Sc3ccccc3NC2=O)cc1	32	6	7	-1
COC(=O)C1=CN(CC2CCCO2)C=C(C(=O)OC)C1c1ccsc1 (stereo unspecified)	88*	134*	49	11
CCc1nnc(NS(=O)(=O)c2ccc(NC(=S)NC(=O)/C=C/c3ccccc3)cc2)s1	-4	-3	5	-3
CCOC(=O)/C(C#N)=C\c1ccc(N2CCN(C/C=C/c3ccccc3)CC2)cc1	-118	-65	4	91*
Nc1n[nH]c2cc(=O)n(-c3cccc(C(F)(F)F)c3)nc12	64*	86*	26	118*
